Key:
[1] = Stability of compound in fasted state stimulated intestinal fluid at pH 1.3 assessed as half life in presence of 10 mg/ml pepsin by HPLC-UV assay; assay type: ADME; details: fasted state simulated intestinal fluid with pepsin
Summary of the method: (§1)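 HCl buffer with pepsin or phosphate buffer with pancreatin (10 or 40 mg/ml), preincubated at 37 °C. Drug stock (50 µM in ethanol/fasted state intestinal fluid 1:9) added and shaken at 37 °C, 650 rpm. Samples quenched with ice-cold acetonitrile containing 0.5% formic acid, centrifuged at 2 °C, and the supernatant assayed by HPLC-UV. Three experiments.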

[2] = Stability of compound in non-enzymatic stimulated-gastric fluid at pH 1.3 assessed as half life by HPLC-UV assay; assay type: physicochemical; details: non-enzymatic simulated gastric fluid
Summary of the method: (§2)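 Chemical hydrolysis in 0.02 M HCl buffer pH 1.3 (non-enzymatic simulated gastric fluid) or 0.02 M phosphate buffer pH 7.4, each containing 20% acetonitrile, at 37 °C. Started by adding the 10^-4 M acetonitrile stock. Samples taken over time and analyzed by HPLC-UV at 220 nm. Rate constants are means of triplicates.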

[3] = Cytotoxicity against Sprague-Dawley rat Cerebral cortex neuron assessed as cell viability at 1 uM incubated for 24 hrs by MTT assay relative to control; assay type: tissue-based; details: cerebral cortex neurons, read-out: Activity
Summary of the method: (§3)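 Primary fetal rat cortical neurons, matured 8 days, treated 24 h at 37 °C with compound (0.1–100 µM; 0.5% DMSO or water vehicle). MTT 0.7 mg/ml was then added for 30 min at 37 °C, and formazan was extracted with isopropanol/formic acid (95:5) and read at 560 nm. Untreated control was set as 100% viability. Four independent experiments.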

[4] = Cytotoxicity against Sprague-Dawley rat Cerebral cortex neuron assessed as cell viability at 10 uM incubated for 24 hrs by MTT assay relative to control; assay type: tissue-based; details: cerebral cortex neurons, read-out: Activity; summary of the method: as §3
[5] = Cytotoxicity against Sprague-Dawley rat Cerebral cortex neuron assessed as cell viability at 25 uM incubated for 24 hrs by MTT assay relative to control; assay type: tissue-based; details: cerebral cortex neurons, read-out: Activity; summary of the method: as §3
[6] = Cytotoxicity against rat Sprague-Dawley Cerebral cortex neuron assessed as cell viability at 50 uM incubated for 24 hrs by MTT assay relative to control; assay type: tissue-based; details: cerebral cortex neurons, read-out: Activity; summary of the method: as §3
[7] = Cytotoxicity against Sprague-Dawley rat Cerebral cortex neuron assessed as cell viability at 100 uM incubated for 24 hrs by MTT assay relative to control; assay type: tissue-based; details: cerebral cortex neurons, read-out: Activity; summary of the method: as §3
[8] = Cytotoxicity against Sprague-Dawley rat Cerebral cortex neuron assessed as LDH activity at 1 uM incubated for 24 hrs by LDH assay (reference value: […]); assay type: tissue-based
Summary of the method: (§4)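 Primary fetal rat cortical neurons, matured 8 days on poly-D-lysine, exposed 24 h at 37 °C to compound (0.1–100 µM; DMSO 0.5% or water vehicle). LDH released into 100 µl culture medium was measured by kit as the rate of NAD+ reduction (absorbance increase at 490 nm). Positive control was mitomycin C. Four independent experiments.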

[9] = Cytotoxicity against Sprague-Dawley rat Cerebral cortex neuron assessed as LDH activity at 10 uM incubated for 24 hrs by LDH assay; assay type: tissue-based; summary of the method: as §4
[10] = Cytotoxicity against Sprague-Dawley rat Cerebral cortex neuron assessed as LDH activity at 100 uM incubated for 24 hrs by LDH assay (reference value: […]); assay type: tissue-based; summary of the method: as §4
[11] = Antioxidant activity in Sprague-Dawley rat Cerebral cortex neuron assessed as total antioxidant capacity by measuring trolox equivalents at 0.1 uM after 24 hrs; assay type: functional
Summary of the method: (§5)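 Primary cerebral cortex neurons from rat fetuses, grown on poly-D-lysine in neurobasal medium with fetal calf serum (5% CO2, 37 °C), tested after 8 days in culture. Compounds in DMSO (0.5%) or sterile water were added and incubated 24 h at 37 °C. Cells were washed in ice-cold PBS and homogenized in 0.9% saline. Intracellular TAC (Trolox equiv.) and TOS (H2O2 equiv.) were read by kit. Ascorbic acid 10 µM (TAC) and H2O2 25 µM (TOS) served as positive controls. Four independent experiments.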

[12] = Antioxidant activity in Sprague-Dawley rat Cerebral cortex neuron assessed as total antioxidant capacity by measuring trolox equivalents at 1 uM after 24 hrs; assay type: functional; summary of the method: as §5
[13] = Antioxidant activity in Sprague-Dawley rat Cerebral cortex neuron assessed as total antioxidant capacity by measuring trolox equivalents at 10 uM after 24 hrs; assay type: functional; summary of the method: as §5
[14] = Antioxidant activity in Sprague-Dawley rat Cerebral cortex neuron assessed as total antioxidant capacity by measuring trolox equivalents at 25 uM after 24 hrs; assay type: functional; summary of the method: as §5
[15] = Antioxidant activity in Sprague-Dawley rat Cerebral cortex neuron assessed as total antioxidant capacity by measuring trolox equivalents at 50 uM after 24 hrs; assay type: functional; summary of the method: as §5
[16] = Antioxidant activity in Sprague-Dawley rat Cerebral cortex neuron assessed as total antioxidant capacity by measuring trolox equivalents at 100 uM after 24 hrs; assay type: functional; summary of the method: as §5
[17] = Antioxidant activity in Sprague-Dawley rat Cerebral cortex neuron assessed as total oxidative stress level by measuring H2O2 equivalents at 1 uM after 24 hrs (reference value: 2.3 +/- 0.3 umol/L); assay type: functional; summary of the method: as §5
[18] = Antioxidant activity in Sprague-Dawley rat Cerebral cortex neuron assessed as total oxidative stress level by measuring H2O2 equivalents at 10 uM after 24 hrs (reference value: 2.3 +/- 0.3 umol/L); assay type: functional; summary of the method: as §5
[19] = Antioxidant activity in Sprague-Dawley rat Cerebral cortex neuron assessed as total oxidative stress level by measuring H2O2 equivalents at 50 uM after 24 hrs (reference value: 2.3 +/- 0.3 umol/L); assay type: functional; summary of the method: as §5
[20] = Antioxidant activity in Sprague-Dawley rat Cerebral cortex neuron assessed as total oxidative stress level by measuring H2O2 equivalents at 100 uM after 24 hrs (reference value: 2.3 +/- 0.3 umol/L); assay type: functional; summary of the method: as §5
[21] = Stability of compound in fasted state stimulated intestinal fluid at pH 1.3 assessed as half life in presence of 40 mg/ml pepsin by HPLC-UV assay; assay type: ADME; details: fasted state simulated intestinal fluid with pepsin; summary of the method: as §1
[22] = Stability of compound in fasted state stimulated intestinal fluid at pH 7.4 assessed as half life in presence of 10 mg/ml pancreatin by HPLC-UV assay; assay type: ADME; details: for half-life: fasted state simulated intestinal fluid with pancreatin; summary of the method: as §1
[23] = Stability of compound in fasted state stimulated intestinal fluid at pH 7.4 assessed as half life in presence of 40 mg/ml pancreatin by HPLC-UV assay; assay type: ADME; details: for half-life: fasted state simulated intestinal fluid with pancreatin; summary of the method: as §1
[24] = Stability of compound in rat plasma assessed as half life by HPLC-UV assay; assay type: ADME, cell-free
Summary of the method: (§6)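 Citrated human or rat plasma diluted to 80% with 0.02 M phosphate buffer pH 7.4, 37 °C with shaking. Compound added from a 1 mg/ml acetonitrile stock. Aliquots deproteinized with 0.01 M HCl in methanol, centrifuged, and analyzed by HPLC-UV (C8 column, KH2PO4/methanol pH 2.5, 220 nm). Remaining intact compound plotted against time. Three experiments.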

[25] = Stability of compound in non-enzymatic stimulated-gastric fluid at pH 1.3 assessed as rate of compound hydrolysis by HPLC-UV assay; assay type: physicochemical; details: simulated gi fluid; summary of the method: as §2
[26] = Stability of compound in phosphate buffer at pH 7.4 assessed as rate of compound hydrolysis by HPLC-UV assay; assay type: physicochemical; summary of the method: as §2
[27] = Stability of compound in fasted state stimulated intestinal fluid at pH 1.3 assessed as rate of compound hydrolysis in presence of 10 mg/ml pepsin by HPLC-UV assay; assay type: ADME; details: isolated protein; summary of the method: as §1
[28] = Stability of compound in human plasma assessed as rate of compound hydrolysis by HPLC-UV assay; assay type: ADME, cell-free; summary of the method: as §6

half-life [1]	half-life [2]	SMILES	viability at 24 h, 1 µM [3]	viability at 24 h, 10 µM [4]	viability at 24 h, 25 µM [5]	viability at 24 h, 50 µM [6]	viability at 24 h, 100 µM [7]	Activity [8]	Activity [9]	Activity [10]	TAC [11]	TAC [12]	TAC [13]	TAC [14]	TAC [15]	TAC [16]	Activity [17]	Activity [18]	Activity [19]	Activity [20]	other results
112 h	240 h	COc1ccc(CN2CCN(C(=O)CCCCC3CCSS3)CC2)cc1 (stereo not drawn)	97.4%	96.1%	95.3%	92.7%	89.3%	0.3 mU/ml	0.3 mU/ml	0.34 mU/ml	10.5 mmol/L	11.2 mmol/L	10.9 mmol/L	11.3 mmol/L	11 mmol/L	10.8 mmol/L	0.5 µmol/L	0.5 µmol/L	0.5 µmol/L	0.5 µmol/L	half-life [21]: 23.7 h; half-life [22]: 60.9 h; half-life [23]: 41.6 h; half-life [24]: 4.13 h; Drug degradation [25]: 0.003 h⁻¹; Drug degradation [26]: 0.003 h⁻¹; Drug degradation [27]: 0.006 h⁻¹; Drug degradation [28]: 0.13 h⁻¹
107 h	88 h	O=C(CCCCC1CCSS1)N1CCN(Cc2ccc(F)cc2)CC1 (stereo not drawn)	97.5%	97.2%	96%	96.5%	96.7%	0.28 mU/ml	0.34 mU/ml	0.34 mU/ml	10.9 mmol/L	11.2 mmol/L	12.6 mmol/L	13.9 mmol/L	11.4 mmol/L	11.1 mmol/L	0.5 µmol/L	0.4 µmol/L	0.5 µmol/L	0.5 µmol/L	half-life [21]: 37.2 h; half-life [22]: 75.1 h; half-life [23]: 32.3 h; half-life [24]: 2.92 h; Drug degradation [25]: 0.008 h⁻¹; Drug degradation [26]: 0.009 h⁻¹; Drug degradation [27]: 0.007 h⁻¹; Drug degradation [28]: 0.165 h⁻¹
24.5 h	58.7 h	O=C(CCCCC1CCSS1)OC1CCN(Cc2ccccc2)CC1 (stereo not drawn)	98.7%	97.8%	98.1%	97.6%	97.8%	0.26 mU/ml	0.29 mU/ml	0.32 mU/ml	10.8 mmol/L	10.9 mmol/L	11.4 mmol/L	13.8 mmol/L	13.6 mmol/L	12.5 mmol/L	0.5 µmol/L	0.4 µmol/L	0.4 µmol/L	0.5 µmol/L	half-life [21]: 23.1 h; half-life [22]: 0.29 h; half-life [23]: 0.09 h; t1/2 [24]: Unstable; Drug degradation [25]: 0.012 h⁻¹; Drug degradation [26]: 0.017 h⁻¹; Drug degradation [27]: 0.028 h⁻¹; Drug degradation [28]: 1.61 h⁻¹
69 h	93 h	O=C(CCCCC1CCSS1)N1CCN(Cc2ccccc2)CC1 (stereo not drawn)	98.6%	97.5%	96.8%	96%	95.4%	0.32 mU/ml	0.32 mU/ml	0.34 mU/ml	10.4 mmol/L	11.1 mmol/L	12.6 mmol/L	12.9 mmol/L	14.8 mmol/L	14.6 mmol/L	0.5 µmol/L	0.4 µmol/L	0.5 µmol/L	0.5 µmol/L	half-life [21]: 66.2 h; half-life [22]: 22.2 h; half-life [23]: 9.58 h; t1/2 [24]: Unstable; Drug degradation [25]: 0.007 h⁻¹; Drug degradation [26]: 0.013 h⁻¹; Drug degradation [27]: 0.01 h⁻¹; Drug degradation [28]: 0.39 h⁻¹
39.1 h	52 h	COc1ccc(CN2CCC(OC(=O)CCCCC3CCSS3)CC2)cc1 (stereo not drawn)	98.4%	97.1%	96.2%	95%	91.2%	0.29 mU/ml	0.34 mU/ml	0.34 mU/ml	10.8 mmol/L	11.3 mmol/L	11 mmol/L	11.4 mmol/L	10.9 mmol/L	10.7 mmol/L	0.4 µmol/L	0.4 µmol/L	0.5 µmol/L	0.5 µmol/L	half-life [21]: 22.2 h; half-life [22]: 2.78 h; half-life [23]: 2.83 h; half-life [24]: 0.46 h; Drug degradation [25]: 0.013 h⁻¹; Drug degradation [26]: 0.019 h⁻¹; Drug degradation [27]: 0.018 h⁻¹; Drug degradation [28]: 1.14 h⁻¹
3.77 h	47 h	O=C(CCCCC1CCSS1)OC1CCN(Cc2ccc(F)cc2)CC1 (stereo not drawn)	98.3%	96.9%	97.1%	95.8%	95.6%	0.3 mU/ml	0.29 mU/ml	0.32 mU/ml	11 mmol/L	11.2 mmol/L	11.1 mmol/L	12.6 mmol/L	13.5 mmol/L	12.4 mmol/L	0.4 µmol/L	0.4 µmol/L	0.5 µmol/L	0.5 µmol/L	half-life [21]: 0.68 h; t1/2 ([22]; simulated gi fluid): Unstable; t1/2 ([23]; simulated gi fluid): Unstable; half-life [24]: 0.56 h; Drug degradation [25]: 0.015 h⁻¹; Drug degradation [26]: 0.019 h⁻¹; Drug degradation [27]: 0.184 h⁻¹; Drug degradation [28]: 0.856 h⁻¹
